Source: paper PMC5481492 (Chemico-biological interactions, 2016)
Where two headings read alike, the source gives them in different places.

What was measured:
[1] = target: T1, horse liver ADH1E S48T/F93A (Equus caballus, UniProt P00327, F94A/S49T); experiment: Inhibition of ethanol oxidation, S48T/F93A enzyme; assay type: biochemical
[2] = target: T2, horse liver ADH1E (EqADH1E), wild-type (Equus caballus, UniProt P00327); details: cited from earlier work
[3] = target: T1, horse liver ADH1E S48T/F93A; experiment: Steady-state kinetics, S48T/F93A enzyme; assay type: biochemical
[4] = target: T1, horse liver ADH1E S48T/F93A; experiment: Transient; assay type: biochemical; details: pH 8.0, 25 °C; 2 mM NAD+ (oxidation) or stoichiometric NADH (reduction)
How it was run: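 Stopped-flow (three-syringe, 2.5 ms dead time) at 25 °C in 33 mM sodium phosphate, 0.25 mM EDTA, pH 8.0. Enzyme at 6–15 μN (active sites) was mixed with 2 mM NAD⁺ and varied alcohol (oxidation), or with NADH equal to the enzyme concentration and varied carbonyl compound (reduction). A328 bursts (Δε 5500 M⁻¹cm⁻¹) were fitted as first-order; rate constants were analysed against substrate concentration.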

[5] = target: T2, horse liver ADH1E (EqADH1E), wild-type; details: value in parentheses; cited from earlier work
[6] = target: T2, horse liver ADH1E (EqADH1E), wild-type; details: pH 8.5, 25 °C, cited from earlier work
horse liver ADH1E S48T [7] = target: T3, horse liver ADH1E S48T (Equus caballus, UniProt P00327, S49T); experiment: Steady-state kinetics, S48T enzyme; assay type: biochemical
T3 sequence (P00327 whole entry S49T): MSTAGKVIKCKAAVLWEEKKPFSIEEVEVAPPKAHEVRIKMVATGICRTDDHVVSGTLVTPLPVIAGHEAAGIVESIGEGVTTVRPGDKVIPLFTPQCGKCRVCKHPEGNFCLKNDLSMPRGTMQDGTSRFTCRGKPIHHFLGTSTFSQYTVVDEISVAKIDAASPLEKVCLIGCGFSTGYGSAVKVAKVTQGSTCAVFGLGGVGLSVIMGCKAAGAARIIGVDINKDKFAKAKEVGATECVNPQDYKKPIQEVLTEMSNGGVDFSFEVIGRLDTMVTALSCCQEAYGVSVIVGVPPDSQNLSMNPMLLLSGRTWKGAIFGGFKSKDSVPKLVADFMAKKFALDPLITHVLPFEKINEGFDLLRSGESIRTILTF

horse liver ADH1E S48A = horse liver ADH1E S48A (Equus caballus, UniProt P00327, S49A); experiment: Steady-state kinetics, S48A enzyme; assay type: biochemical; details: pH 8.0, 25 °C
Sequence of horse liver ADH1E S48A (P00327 whole entry S49A): as the sequence (P00327 whole entry S49T) above, with T49A counted along it

horse liver ADH1E F93A [8] = target: T4, horse liver ADH1E F93A (Equus caballus, UniProt P00327, F94A); experiment: Steady-state kinetics, F93A enzyme; assay type: biochemical
T4 sequence (P00327 whole entry F94A): as the sequence (P00327 whole entry S49T) above, with T49S, F94A counted along it

[9] = target: T2, horse liver ADH1E (EqADH1E), wild-type; details: pH 8.0, 25 °C; cited from earlier work
[10] = target: T2, horse liver ADH1E (EqADH1E), wild-type; experiment: Steady-state kinetics, wild-type enzyme; assay type: biochemical; details: enantioselectivity
horse liver ADH1E F93A [11] = target: T4, horse liver ADH1E F93A; details: cited from earlier work; for Substrate deuterium isotope effect on k max: value in brackets
horse liver ADH1E S48T [12] = target: T3, horse liver ADH1E S48T; experiment: Inhibition of ethanol oxidation, S48T enzyme; assay type: biochemical
horse liver ADH1E F93A [13] = target: T4, horse liver ADH1E F93A; experiment: Inhibition of ethanol oxidation, F93A enzyme; assay type: biochemical
[14] = competitive against ethanol, pH 8.0, 25 °C
[15] = pH 8.0, 25 °C, both substrates varied
[16] = read-out: Inhibition constant for coenzyme (Kia NAD+, Kiq NADH), pH 8.0, 25 °C

T1 sequence (P00327 whole entry S49T/F94A): as the sequence (P00327 whole entry S49T) above, with F94A counted along it
T2 sequence (P00327 whole entry): as the sequence (P00327 whole entry S49T) above, with T49S counted along it

OCC(F)(F)C(F)(F)C(F)(F)F [heptafluorobutanol]
Ki [1, 14]: 53 µM
Ki [2]: 5.3 µM

CCC(C)=O [2-Butanone, 2-butanone]
Km ([3]; ketone reduction, 0.1 mM NADH): 12.7 ± 0.9 mM
V2/Et ([3]; ketone reduction, 0.1 mM NADH): 0.081 ± 0.002 s⁻¹
K m (transient reaction) [4]: 29 mM
k max (transient oxidation or reduction) [4]: 0.14 s⁻¹
k max (transient oxidation or reduction) [5]: 0.12 s⁻¹
Binding rate constant k−6 ([6]; (pro-R)-2-butanone pathway): 6.5 M⁻¹ s⁻¹
Dissociation rate constant k6 ([6]; (pro-R)-2-butanone pathway): 4.3 s⁻¹
Binding rate constant k−6 ([6]; (pro-S)-2-butanone pathway): 180 M⁻¹ s⁻¹
Dissociation rate constant k6 ([6]; (pro-S)-2-butanone pathway): 2.5 s⁻¹

NC(=O)c1ccc[n+]([C@@H]2O[C@H](COP(=O)([O-])OP(=O)(O)OC[C@H]3O[C@@H](n4cnc5c(N)ncnc54)[C@H](O)[C@@H]3O)[C@@H](O)[C@H]2O)c1 [NAD^+]
Michaelis constant for coenzyme (Ka NAD+, Kq NADH) (horse liver ADH1E S48T [7]; [15]): 11 µM
Ki (horse liver ADH1E S48T [7]; [16]): 15 µM
Michaelis constant for coenzyme (Ka NAD+, Kq NADH) (horse liver ADH1E S48A; both substrates varied): 200 µM
Ki (horse liver ADH1E S48A; read-out: Inhibition constant for coenzyme (Kia NAD+, Kiq NADH)): 110 µM
Michaelis constant for coenzyme (Ka NAD+, Kq NADH) (horse liver ADH1E F93A [8]; [15]): 3.3 µM
Ki (horse liver ADH1E F93A [8]; [16]): 44 µM
Michaelis constant for coenzyme (Ka NAD+, Kq NADH) [3, 15]: 4.4 µM
Ki [3, 16]: 33 µM
Michaelis constant for coenzyme (Ka NAD+, Kq NADH) [9]: 3.9 µM

CCCCCCC(C)O (centres unmarked) [2-Octanol, 2-octanol]
Ratio of V/Km for (R)- to (S)-enantiomers [10]: 0.0034
Ratio of V/Km for (R)- to (S)-enantiomers (horse liver ADH1E S48T [7]; enantioselectivity): 0.023
Ratio of V/Km for (R)- to (S)-enantiomers (horse liver ADH1E F93A [8]; enantioselectivity): 0.62
Increase of the R/S ratio (inversion of enantioselectivity) as compared to wild-type enzyme ([3]; S48T/F93A relative to wild-type): 590 fold
Ratio of V/Km for (R)- to (S)-enantiomers ([3]; enantioselectivity): 2.0

O=Cc1ccccc1 [Benzaldehyde, benzaldehyde]
K m (transient reaction) [4]: 0.26 mM
k max (transient oxidation or reduction) [4]: 0.67 s⁻¹
k max (transient oxidation or reduction) (horse liver ADH1E F93A [11]): 2.2 s⁻¹
Substrate deuterium isotope effect on k max (horse liver ADH1E F93A [11]): 3.4
K m (transient reaction) [5]: 0.49 mM
k max (transient oxidation or reduction) [5]: 320 s⁻¹

OCc1c(F)c(F)c(F)c(F)c1F [pentafluorobenzyl alcohol, 2,3,4,5,6-pentafluorobenzyl alcohol]
Ki (horse liver ADH1E S48T [12]): 740 µM
Ki (horse liver ADH1E F93A [13]): 51 µM
Ki [1]: > 10000 µM
Ki [2, 14]: 0.52 µM

OCc1ccccc1 [Benzyl alcohol, benzyl alcohol]
K m (transient reaction) [4]: 15 mM
k max (transient oxidation or reduction) [4]: 78 s⁻¹
k max (transient oxidation or reduction) (horse liver ADH1E F93A [11]): 3.3 s⁻¹
Substrate deuterium isotope effect on k max (horse liver ADH1E F93A [11]): 4.0
K m (transient reaction) [5]: 0.03 mM
k max (transient oxidation or reduction) [5]: 24 s⁻¹

CC=O [acetaldehyde]
Turnover number (V1/Et ethanol oxidation, V2/Et acetaldehyde reduction) (horse liver ADH1E S48T [7]; pH 8.0, 25 °C): 20 s⁻¹
Turnover number (V1/Et ethanol oxidation, V2/Et acetaldehyde reduction) (horse liver ADH1E S48A): 0.29 s⁻¹
Turnover number (V1/Et ethanol oxidation, V2/Et acetaldehyde reduction) (horse liver ADH1E F93A [8]; pH 8.0, 25 °C): 20 s⁻¹
Turnover number (V1/Et ethanol oxidation, V2/Et acetaldehyde reduction) ([3]; pH 8.0, 25 °C): 35 s⁻¹
K m (transient reaction) [4]: 150 mM
k max (transient oxidation or reduction) [4]: 58 s⁻¹
Turnover number (V1/Et ethanol oxidation, V2/Et acetaldehyde reduction) [9]: 47 s⁻¹
K m (transient reaction) [5]: 2.1 mM
k max (transient oxidation or reduction) [5]: 390 s⁻¹
